Measured values reported in ChEMBL document CHEMBL4342467, “Discovery of a Novel Dual-Target Inhibitor of ERK1 and ERK5 That Induces Regulated Cell Death to Overcome Compensatory Mechanism in Specific Tumor Types” (J Med Chem, 2020).
Calls of active or inactive are those of the source. The calls are words filed in the database; no cut-off is given here.

Key:
[1] = target: Mitogen-activated protein kinase 1 (Homo sapiens) (UniProt P28482); assay: Inhibition of ERK2 (unknown origin) at 1 uM by Z'-Lyte assay relative to control
Mitogen-activated protein kinase 1 (Homo sapiens), sequence (P28482 whole entry): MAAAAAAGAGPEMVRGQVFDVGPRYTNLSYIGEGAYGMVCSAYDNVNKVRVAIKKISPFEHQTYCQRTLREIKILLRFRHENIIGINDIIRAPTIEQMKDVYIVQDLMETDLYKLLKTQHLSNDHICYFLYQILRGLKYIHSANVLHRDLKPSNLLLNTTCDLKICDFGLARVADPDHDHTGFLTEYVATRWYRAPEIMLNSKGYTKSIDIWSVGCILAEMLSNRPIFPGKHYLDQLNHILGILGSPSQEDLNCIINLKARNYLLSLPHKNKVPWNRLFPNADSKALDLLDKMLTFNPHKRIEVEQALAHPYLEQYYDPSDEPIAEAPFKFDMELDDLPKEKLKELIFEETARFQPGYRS

[2] = target: Mitogen-activated protein kinase 7 (Homo sapiens) (UniProt Q13164); assay: Inhibition of ERK5 (unknown origin) at 1 uM by Z'-Lyte assay relative to control
Mitogen-activated protein kinase 7 (Homo sapiens), sequence (Q13164 2-816 limits assumed): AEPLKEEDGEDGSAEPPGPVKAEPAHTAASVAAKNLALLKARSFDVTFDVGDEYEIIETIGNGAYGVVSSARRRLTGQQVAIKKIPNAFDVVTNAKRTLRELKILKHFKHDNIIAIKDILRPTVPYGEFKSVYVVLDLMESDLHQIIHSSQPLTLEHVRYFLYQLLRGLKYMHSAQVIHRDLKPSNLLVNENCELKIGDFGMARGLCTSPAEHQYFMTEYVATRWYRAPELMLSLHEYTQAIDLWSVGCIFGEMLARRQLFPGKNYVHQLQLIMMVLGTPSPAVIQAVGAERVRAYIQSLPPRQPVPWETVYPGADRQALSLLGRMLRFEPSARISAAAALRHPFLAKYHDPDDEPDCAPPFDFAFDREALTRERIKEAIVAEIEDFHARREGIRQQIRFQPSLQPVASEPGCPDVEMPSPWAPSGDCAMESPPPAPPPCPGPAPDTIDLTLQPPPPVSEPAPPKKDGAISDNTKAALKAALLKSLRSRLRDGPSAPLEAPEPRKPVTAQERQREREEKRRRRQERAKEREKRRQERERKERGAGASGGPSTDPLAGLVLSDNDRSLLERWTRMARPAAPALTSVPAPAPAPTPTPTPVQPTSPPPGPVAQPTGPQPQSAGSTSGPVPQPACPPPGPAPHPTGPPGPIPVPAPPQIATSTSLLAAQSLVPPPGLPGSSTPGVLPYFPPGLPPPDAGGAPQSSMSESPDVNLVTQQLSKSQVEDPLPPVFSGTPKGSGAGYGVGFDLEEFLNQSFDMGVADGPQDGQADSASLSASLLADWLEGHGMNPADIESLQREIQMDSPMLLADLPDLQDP

HL-60 [3] = assay: Antiproliferative activity against human HL60 cells assessed as reduction in cell viability measured after 24 hrs; type: functional, cell-based; settings: HL-60, 24 h
[4] = target: Mitogen-activated protein kinase 3 (Homo sapiens) (UniProt P27361); assay: Inhibition of wild-type human full length ERK1 (M1 to P379 residues) expressed in bacterial expression system at 1 uM by Kinomescan method relative to control
Mitogen-activated protein kinase 3 (Homo sapiens), sequence (P27361 whole entry, the tested form may be a part): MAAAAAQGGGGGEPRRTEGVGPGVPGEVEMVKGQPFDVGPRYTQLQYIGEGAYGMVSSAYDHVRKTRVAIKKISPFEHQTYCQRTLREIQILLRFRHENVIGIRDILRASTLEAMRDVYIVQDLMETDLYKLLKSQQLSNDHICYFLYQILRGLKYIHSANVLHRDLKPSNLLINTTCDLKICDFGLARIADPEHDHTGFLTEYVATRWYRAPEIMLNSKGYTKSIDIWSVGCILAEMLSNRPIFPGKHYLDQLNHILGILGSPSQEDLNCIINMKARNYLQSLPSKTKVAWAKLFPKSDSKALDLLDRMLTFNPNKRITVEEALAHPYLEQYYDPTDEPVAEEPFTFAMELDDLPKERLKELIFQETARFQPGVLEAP
Outline: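 KINOMEscan binding assays over a 100-kinase panel, with test compound at 1 μM. Results are given as % inhibition.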

[5] = target: T1, Mitogen-activated protein kinase; ERK1/ERK2 (Homo sapiens) (UniProt P27361+P28482); assay: Inhibition of ERK1/2 in human MKN74 cells harboring siRNA assessed as reduction in ERK1/2 phosphorylation at 0.5 uM by immunofluorescence assay; type: cell-based
T1 sequence (P27361 whole entry, looked up): as the sequence (P27361 whole entry, the tested form may be a part) above
T1 sequence (P28482 whole entry, looked up): as the sequence (P28482 whole entry) above
Outline: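 MKN-74 cells transfected with ERK1/2-specific or negative-control siRNA for the indicated times, then given 0.5 μM. p-ERK1/2 and p-ERK5 puncta detected by immunocytochemistry.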

[6] = target: Mitogen-activated protein kinase 7 (Homo sapiens) (UniProt Q13164); assay: Inhibition of ERK5 in human MKN74 cells harboring siRNA assessed as reduction in ERK5 phosphorylation at 0.5 uM by immunofluorescence assay; type: cell-based
Outline: (§1)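 ERK1/2-specific or negative-control siRNA was transfected into MKN-74 cells for the indicated times, followed by compound at 0.5 μM. p-ERK1/2 and p-ERK5 puncta were detected by immunocytochemistry.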

[7] = target: Mitogen-activated protein kinase 7 (Homo sapiens) (UniProt Q13164); assay: Inhibition of ERK5 in human MKN74 cells harboring ERK1/2 siRNA assessed as reduction in ERK5 phosphorylation at 0.5 uM by immunofluorescence assay; type: cell-based; outline: as §1
[8] = target: T1, Mitogen-activated protein kinase; ERK1/ERK2 (Homo sapiens); assay: Inhibition of ERK1/2 in human MKN74 cells assessed as reduction in ERK1/2 phosphorylation at T202/Y204 residue at 0.5 uM measured up to 24 hrs by Western blot analysis; type: cell-based
[9] = target: T1, Mitogen-activated protein kinase; ERK1/ERK2 (Homo sapiens); assay: Inhibition of ERK1/2 in human MKN74 cells assessed as reduction in RSK phosphorylation at T359/S363 residue at 0.5 uM measured up to 24 hrs by Western blot analysis; type: cell-based
[10] = Effect on Ras/Raf/MEK/ERK signaling in human MKN74 cells assessed as change in Ras expression at 0.5 uM measured up to 24 hrs by Western blot analysis; type: cell-based
Outline: (§2)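 MKN-74 cells exposed to 0.5 μM for 0, 6, 12 and 24 h. Ras, Raf, p-MEK1/2, MEK1/2, p-JNK, JNK, p-p38 and p38 immunoblotted, with GAPDH as loading control.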

[11] = Effect on Ras/Raf/MEK/ERK signaling in human MKN74 cells assessed as change in Raf expression at 0.5 uM measured up to 24 hrs by Western blot analysis; type: cell-based; outline: as §2
[12] = Effect on Ras/Raf/MEK/ERK signaling in human MKN74 cells assessed as change in MEK1/2 phosphorylation at S217/221 residue at 0.5 uM measured up to 24 hrs by Western blot analysis; type: cell-based; outline: as §2
[13] = Effect on Ras/Raf/MEK/ERK signaling in human MKN74 cells assessed as change in JNK expression at 0.5 uM measured up to 24 hrs by Western blot analysis; type: cell-based; outline: as §2
MKN-74 [14] = assay: Induction of cytoplasmic vacuolization in human MKN74 cells; type: functional, cell-based
MKN-74 [15] = assay: Induction of autophagy in human MKN74 cells assessed as increase in LC3-2 expression at 0.5 uM measured after 24 hrs in presence of autophagy inhibitor 3-methyladenine by Western blot analysis; type: functional, cell-based
Outline: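 MKN-74 cells given 0.5 μM for 24 h with or without 3-MA; LC3 and p62 immunoblotted.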

MKN-74 [16] = assay: Cytotoxicity against human MKN74 cells harboring siRNA assessed as reduction in cell viability at 0.5 uM by MTT assay; type: functional, cell-based
Outline: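 MKN-74 cells transfected with ATG5-specific or negative-control siRNA for the indicated times, then treated with 0.5 μM. Viability read by MTT assay.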

HL-60 [17] = assay: Induction of cytoplasmic vacuolization in human HL60 cells; type: functional, cell-based
HL-60 [18] = assay: Antitumor activity against human HL60 cells xenografted in BALB/c mouse assessed as reduction in tumor volume at 50 mg/kg, po administered once daily for 16 days measured every 3 days during compound dosing; type: functional, organism-based
Outline: (§3)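 Female nude mice bearing subcutaneous HL-60, MKN-74 or HeLa xenografts, 8 per group. Dosing was vehicle control or 50 mg/kg p.o. once daily for 16 days. Tumor volume followed over time, mean ± SEM.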

HeLa = assay: Antitumor activity against human HeLa cells xenografted in BALB/c mouse assessed as reduction in tumor volume at 50 mg/kg, po administered once daily for 16 days measured every 3 days during compound dosing; type: functional, organism-based; outline: as §3
MKN-74 [19] = assay: Antitumor activity against human MKN74 cells xenografted in BALB/c mouse assessed as reduction in tumor weight at 50 mg/kg, po administered once daily for 16 days measured post-last dose; type: functional, organism-based
Outline: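 Female nude mice bearing subcutaneous xenografts (8 per group) received vehicle or 50 mg/kg p.o. once daily for 16 days. Excised tumors weighed and compared with control group.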

MKN-74 [20] = assay: Antitumor activity against human MKN74 cells xenografted in BALB/c mouse assessed as reduction in Ki-67 positive cells at 50 mg/kg, po administered once daily for 16 days measured post-last dose by immunohistochemical analysis; type: functional, organism-based
Outline: (§4)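 Tumors excised from control and 50 mg/kg p.o.-treated xenograft mice were immunostained for Ki-67, p-ERK1/2 and p-ERK5. Positive-cell percentage quantified and compared with control.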

Mus musculus = assay: In vivo inhibition of ERK5 in BALB/c mouse xenografted with human MKN74 cells assessed as reduction in phosphorylated ERK5 expression at 50 mg/kg, po administered once daily for 16 days measured post-last dose by immunohistochemical analysis; type: functional, organism-based; outline: as §4
[21] = Tmax in Sprague-Dawley rat at 1 mg/kg, iv by LC-MS analysis; type: ADME, organism-based; settings: in vivo
Outline: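 Two groups of rats (3 per group) received a single dose, either 1 mg/kg i.v. or 10 mg/kg p.o. Plasma concentrations were followed to derive Tmax, Cmax, T1/2, AUC and F. Data are from triple testing (± standard deviation).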

[22] = Cmax in Sprague-Dawley rat at 1 mg/kg, iv by LC-MS analysis; type: ADME, organism-based; parameters: dose 1 mg/kg, route intravenous; settings: in vivo
Outline: (§5)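 Rats, two groups of 3; single i.v. dose 1 mg/kg or oral dose 10 mg/kg. Plasma concentration-time profiles used to derive T1/2, Tmax, Cmax, AUC0-t, AUC0-∞ and oral bioavailability. Data from triplicate testing, ± standard deviation.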

[23] = AUC (0 to t) in Sprague-Dawley rat at 1 mg/kg, iv by LC-MS analysis; type: ADME, organism-based; settings: in vivo; outline: as §5
[24] = AUC (0 to t) in Sprague-Dawley rat at 10 mg/kg, po by LC-MS analysis; type: ADME, organism-based; settings: in vivo; outline: as §5
[25] = AUC (0 to infinity) in Sprague-Dawley rat at 10 mg/kg, po by LC-MS analysis; type: ADME, organism-based; parameters: dose 10 mg/kg, route oral, time infinity; settings: in vivo; outline: as §5

inhibition [1]: 92.7%
inhibition [2]: 89.3%
IC50 (HL-60 [3]): 1260 nM
inhibition [4]: 94%
inhibition [5]: Active
inhibition [6]: Active
inhibition [7]: Active
inhibition [8]: Active
inhibition [9]: inactive
Tmax [21]: 4.8 min
Cmax [22]: 1890 ng/mL
AUC(0-t) [23]: 1840 ng·h/mL
AUC(0-t) [24]: 5080 ng·h/mL
AUC(0-inf) [25]: 5180 ng·h/mL
Structure (SMILES): NC(=O)c1c(NC(=O)c2ccccc2Cl)sc2c1CCN(C(=S)Nc1ccccc1Cl)C2
Activity [10]: inactive
Activity [11]: inactive
Activity [12]: inactive
Activity [13]: inactive
Activity (MKN-74 [14]): Active
Activity (MKN-74 [15]): inactive
Activity (MKN-74 [16]): Active
Activity (HL-60 [17]): inactive
Activity (HL-60 [18]): Active
Activity (HeLa): inactive
Activity (MKN-74 [19]): Active
Activity (MKN-74 [20]): Active
inhibition (Mus musculus): Active
